Converted amounts (≈) assume the structure as drawn. The source made the active and inactive calls. The rule behind the calls is not given here.
What was measured:
Trypanosoma cruzi [1] = test: Antitrypanosomal activity against Trypanosoma cruzi trypomastigotes after 24 hrs by counting remaining live parasites in a Neubauer chamber
Trypanosoma cruzi [2] = test: Antitrypanosomal activity against Trypanosoma cruzi trypomastigotes infected in C3H/HeN mouse assessed survival rate at 1 mg/kg/day, ip treated from day 5 to 10 postinfection measured on 100th day postinfection; type: functional; conditions: route intraperitoneal
Outline: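 Male inbred C3H/HeN mice, 6 to 8 weeks old, 27.2 ± 0.9 g, in groups of five, infected ip with 5 x 10^3 bloodstream trypomastigotes. Circulating parasites confirmed on day 5 by microhematocrit. Dosed ip daily, 1 mg/kg/day, on days 5 to 10 postinfection, in 0.1 M PBS pH 7.2; vehicle alone as negative control. Deaths recorded daily; three independent experiments.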

Trypanosoma cruzi [3] = test: Antitrypanosomal activity against Trypanosoma cruzi epimastigotes after 72 hrs by [3H]thymidine uptake assay; type: functional, organism-based
Outline: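 Epimastigotes were seeded at 1.5 x 10^6/ml in triplicate with compound up to 100 µg/ml for 72 or 120 h, with [3H]thymidine pulsed for the final 16 h. Inhibition % = 100 − (cpm treated/cpm untreated × 100). Benznidazole (5 to 20 µM) was the positive control. Results are means ± SEM.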

Trypanosoma cruzi [4] = test: Antitrypanosomal activity against Trypanosoma cruzi trypomastigotes infected in C3H/HeN mouse assessed as decrease in parasitemia at 1 mg/kg/day, ip treated from day 5 to 10 postinfection measured on day 16; type: functional, organism-based
Outline: (§1)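 Male C3H/HeN mice (6–8 weeks, groups of five) were infected ip with 5 x 10^3 bloodstream trypomastigotes, with parasitemia confirmed on day 5 by microhematocrit. Dosing was 1 mg/kg/day ip in 0.1 M PBS pH 7.2 on days 5–10; vehicle served as negative control. Tail blood (5 µl, lysed 1:5 in NH4Cl/Tris) was counted by Neubauer chamber every 2 days. Deaths were recorded daily. Three independent experiments were run.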

[5] = Cytotoxicity against BALB/c mouse T cell after 24 hrs by trypan blue exclusion method; type: cell-based; conditions: T cells
Outline: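 BALB/c mouse T lymphocytes at 2 x 10^6/ml were exposed to 0.1, 1, 10 and 50 µg/ml compound for 24 h. Viability was scored by trypan blue exclusion. Results are means ± SEM of three experiments done in duplicate.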

[6] = Selectivity index, ratio of CC50 for mouse T cells to IC50 for Trypanosoma cruzi trypomastigotes; type: functional, T-cell
Outline: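 SI = 50% cytotoxic concentration on murine T lymphocytes (24 h, trypan blue exclusion) divided by IC50 against bloodstream trypomastigotes (24 h, Neubauer count of live parasites).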

Trypanosoma cruzi [7] = test: Antitrypanosomal activity against Trypanosoma cruzi trypomastigotes infected in C3H/HeN mouse assessed as reduction in parasitemia at 1 mg/kg/day, ip treated from day 5 to 10 postinfection measured during acute phase of infection relative to control; type: functional; conditions: route intraperitoneal
Outline: as §1

Leishmania mexicana = test: Antileishmanial activity against Leishmania mexicana MNYC/BZ/62/M promastigotes after 120 hrs by [3H]thymidine uptake assay; type: functional, organism-based
Outline: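 Promastigotes were seeded at 1.5 x 10^6/ml in triplicate and exposed to 0.01 to 100 µg/ml compound for 72 or 120 h. [3H]thymidine was added for the last 16 h. Percent inhibition = 100 − (cpm treated/cpm untreated × 100). Amphotericin B (0.27–1.6 µM) was the positive control.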

SMILES | IC50 (Trypanosoma cruzi [1]) | Activity (Trypanosoma cruzi [2]) | IC50 (Trypanosoma cruzi [3]) | inhibition (Trypanosoma cruzi [4]) | CC50 at 24 h [5] | Selectivity Index [6] | fold change (FC) (Trypanosoma cruzi [7]) | IC50 (Leishmania mexicana)
C=C1C(=O)O[C@@H]2[C@H]1CC[C@H](C)[C@]1(CCC(=O)O1)[C@@]2(C)O [PSILOSTACHYIN A] | 0.76 µg/mL (≈ 2.71 µM) | 100% | 1.22 µg/mL (≈ 4.35 µM) | Active | 25.7 µg/mL (≈ 91.7 µM) | 33.8 | 1.5 | 0.12 µg/mL (≈ 0.428 µM)
C=C1C(=O)O[C@@H]2C[C@H](C)[C@]3(O)CCC(=O)[C@@]3(C)C[C@H]12 [PERUVIN] | 52.8 µg/mL (≈ 200 µM) |  | 1.65 µg/mL (≈ 6.24 µM) |  | 35 µg/mL (≈ 132 µM) | 0.7 |  | 0.39 µg/mL (≈ 1.48 µM)
